Calls of active or inactive are those of the source. Unless noted, the calls are words filed in the database; no cut-off is given here.
Key:
Erythrocyte = assay: Hemolytic activity in human RBC at 100 uM measured after 1 hr; type: ADME, cell-based
Summary of the method: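 Fresh human RBCs were PBS-washed and resuspended to OD600 24, then mixed 1:1 by volume with compound serially diluted in PBS. Incubated 1 h at 37 °C without shaking and centrifuged at 1000g for 15 min. Triton X-100 served as positive control. Run in triplicate.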

[1] = molecular target: T1, tRNA (guanine-N(1)-)-methyltransferase (Pseudomonas aeruginosa (strain ATCC 15692 / DSM 22644 / CIP 104116 / JCM14847 / LMG 12228 / 1C / PRS 101 / PAO1), UniProt Q9HXQ1); assay: Inhibition of Pseudomonas aeruginosa tRNA (guanine(37)-N1)-methyltransferase (Leu5 to Asp25 residues) expressed in Escherichia coli BL21 (DE3) Rosetta T1R cells assessed as reduction in S-adenosyl-L-homocysteine production preincubated for 15 mins followed by 1.5 uM of tRNALeu(CAG) substrate and SAM addition and measured after 45 mins by MTase-Glo assay
T1 sequence (Q9HXQ1 whole entry): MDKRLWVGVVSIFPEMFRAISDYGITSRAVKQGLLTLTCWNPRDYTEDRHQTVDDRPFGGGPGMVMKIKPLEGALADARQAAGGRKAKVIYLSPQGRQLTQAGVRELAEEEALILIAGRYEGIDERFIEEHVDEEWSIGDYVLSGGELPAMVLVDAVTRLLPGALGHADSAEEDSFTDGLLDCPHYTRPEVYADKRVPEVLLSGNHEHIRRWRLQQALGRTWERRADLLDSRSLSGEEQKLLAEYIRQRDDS
Summary of the method: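 MTase-Glo luminescence assay. 8 nM TrmD preincubated 15 min at ambient temperature with serially diluted inhibitor (0–500 μM) in 50 mM Tris-HCl pH 8.0, 80 mM NaCl, 1 mM MgCl2, 0.5 mM DTT, 0.01% Triton X-100. Reaction with 2 μM SAM and tRNALeu(CAG), 45 min at 37 °C. Detection 30 min in the dark, SAH read against a standard curve. IC50 by nonlinear regression. Two independent experiments in duplicate.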

[2] = system: Mycolicibacterium smegmatis; assay: Antibacterial activity against Mycolicibacterium smegmatis MC2 155 at 100 uM incubated for 24 hrs; type: functional, organism-based
Summary of the method: (§1)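 Single-concentration growth screen: 100 μM test compound with log-phase bacteria at about 5×10^5 cells/mL. Incubation 24 h at 37 °C. Growth read by OD600 and given as percent of untreated control. MRSA was grown in cation-adjusted Mueller–Hinton broth. M. smegmatis was grown in complete Middlebrook 7H9. Ampicillin and kanamycin served as positive controls.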

Streptococcus pneumoniae [3] = assay: Antibacterial activity against Streptococcus pneumoniae ATCC 49619 at 100 uM incubated for 24 hrs; type: functional, organism-based
Summary of the method: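 Single 100 μM screen in MH medium with 3% defibrinated sheep blood at 37 °C under 5% CO2, ~5×10^5 cells/mL, 24 h.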

Enterococcus faecalis [4] = assay: Antibacterial activity against Enterococcus faecalis ATCC 51299 at 100 uM incubated for 24 hrs; type: functional, organism-based
Summary of the method: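 Single-concentration screen in brain heart infusion broth. Log-phase cells at ~5×10^5 cells/mL were grown with 100 μM compound for 24 h at 37 °C. Growth was read as OD600 and expressed as a percentage of untreated wells. DMSO and blank controls were included.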

[5] = system: Mycobacterium tuberculosis; assay: Antibacterial activity against Mycobacterium tuberculosis ATCC 27294 at 100 uM incubated for 7 days; type: functional, organism-based
Staphylococcus aureus [6] = assay: Antibacterial activity against methicillin-resistant Staphylococcus aureus ATCC 43300 at 100 uM incubated for 24 hrs; type: functional, organism-based; summary of the method: as §1
[7] = molecular target: T2, tRNA (guanine-N(1)-)-methyltransferase (Pseudomonas aeruginosa (strain ATCC 15692 / DSM 22644 / CIP 104116 / JCM14847 / LMG 12228 / 1C / PRS 101 / PAO1)) (UniProt Q9HXQ1); assay: Binding affinity to Pseudomonas aeruginosa tRNA (guanine(37)-N1)-methyltransferase (Leu5 to Asp25 residues) expressed in Escherichia coli BL21 (DE3) Rosetta T1R cells assessed as thermal stabilization of protein by measuring change in melting temperature at 0.1 mM by SYPRO orange based thermal shift assay
T2 sequence (whole entry): T1 sequence (Q9HXQ1 whole entry)
Summary of the method: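 Thermal shift: 4 μM TrmD with 5× SYPRO Orange and ligand in 50 mM Tris-HCl pH 8, 150 mM NaCl, 1 mM MgCl2, 1 mM DTT, 0.05% Tween-20. Buffer-only control. Heated from 25 to 95 °C in a real-time PCR instrument, and Tm taken as the unfolding midpoint. Ligand levels: SAH 2 mM, inhibitors 0.1 mM.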

Acinetobacter baumannii = assay: Antibacterial activity against Acinetobacter baumannii ATCC 17961 incubated for 24 hrs by serial broth microdilution method; type: functional
Summary of the method: (§2)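 Log-phase cultures from four colonies grown overnight at 37 °C, inoculated at ~5×10^5 cells/mL in cation-adjusted Mueller–Hinton broth with serially diluted compound. Grown 24 h at 37 °C, then OD600 read. MIC50/MIC90 are the concentrations giving 50%/90% growth inhibition relative to drug-free controls. Two independent experiments in duplicate.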

Salmonella enteritidis = assay: Antibacterial activity against Salmonella enteritidis ATCC 13076 incubated for 24 hrs by serial broth microdilution method; type: functional; conditions: Salmonella enterica subsp. enterica serovar Enteritidis; summary of the method: as §2
Klebsiella pneumoniae = assay: Antibacterial activity against Klebsiella pneumoniae ATCC 13883 incubated for 24 hrs by serial broth microdilution method; type: functional, organism-based; summary of the method: as §2
Escherichia coli = assay: Antibacterial activity against Escherichia coli BW25113 incubated for 24 hrs by serial broth microdilution method; type: functional, organism-based; summary of the method: as §2
Staphylococcus aureus [8] = assay: Antibacterial activity against methicillin-resistant Staphylococcus aureus ATCC 43300 incubated for 24 hrs by serial broth microdilution method; type: functional
Summary of the method: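 Growth read by OD600. MRSA in cation-adjusted Mueller–Hinton broth, M. smegmatis in complete 7H9. MIC50 and MIC90 are 50% and 90% growth inhibition versus drug-free controls. Two independent experiments, each in duplicate.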

Enterococcus faecalis [9] = assay: Antibacterial activity against Enterococcus faecalis ATCC 51299 incubated for 24 hrs by serial broth microdilution method; type: functional, organism-based
Summary of the method: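 Broth microdilution in brain heart infusion broth, ~5×10^5 cells/mL log-phase inoculum, serial compound dilutions, 24 h at 37 °C, OD600 read-out. MIC50/MIC90 are the concentrations giving 50%/90% growth inhibition relative to drug-free controls. Two independent experiments in duplicate.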

Pseudomonas aeruginosa = assay: Antibacterial activity against Pseudomonas aeruginosa PA14 incubated for 24 hrs by serial broth microdilution method; type: functional, organism-based; summary of the method: as §2
Streptococcus pneumoniae [10] = assay: Antibacterial activity against Streptococcus pneumoniae ATCC 49619 incubated for 24 hrs by serial broth microdilution method; type: functional
Summary of the method: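 Cultured in MH medium plus 3% defibrinated sheep blood at 37 °C, 5% CO2. Log-phase inoculum ~5×10^5 cells/mL was exposed to serial compound dilutions for 24 h. MIC50/MIC90 are relative to drug-free controls. Two independent experiments in duplicate.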

SMILES | Activity (Erythrocyte) | IC50 [1] | Activity [2] | Activity (Streptococcus pneumoniae [3]) | Activity (Enterococcus faecalis [4]) | Activity [5] | Activity (Staphylococcus aureus [6]) | ΔTm [7] | Activity (Acinetobacter baumannii) | Activity (Salmonella enteritidis) | Activity (Klebsiella pneumoniae) | Activity (Escherichia coli) | Activity (Staphylococcus aureus [8]) | Activity (Enterococcus faecalis [9]) | Activity (Pseudomonas aeruginosa) | Activity (Streptococcus pneumoniae [10])
CCN(Cc1ccc(CNC(=O)c2csc3nc[nH]c(=O)c23)cc1)C1CCCCC1 | Non-Toxic | 0.49 µM | inactive | inactive | inactive | inactive | inactive | – | – | – | – | – | – | – | – | –
CCCCCCCCN(Cc1ccccc1)Cc1ccc(CNC(=O)c2csc3nc[nH]c(=O)c23)cc1 | Non-Toxic | 12 µM | inactive | inactive | inactive | inactive | inactive | – | – | – | – | – | – | – | – | –
CCN(Cc1ccccc1)Cc1ccc(CNC(=O)c2csc3nc[nH]c(=O)c23)cc1 | Non-Toxic | 2.2 µM | inactive | inactive | inactive | inactive | inactive | – | – | – | – | – | – | – | – | –
CCOCCOCCNCc1ccc(CNC(=O)c2csc3nc[nH]c(=O)c23)cc1 | – | 0.21 µM | inactive | inactive | inactive | inactive | inactive | – | – | – | – | – | – | – | – | –
CCCCCCCCNCc1ccc(CNC(=O)c2csc3ncnc(OCc4ccc(N=[N+]=[N-])cc4)c23)cc1 | – | 1.8 µM | – | – | – | – | – | 1 to 2 °C | – | – | – | – | – | – | – | –
Cl.NCCCCCNCc1ccc(CNC(=O)c2csc3nc[nH]c(=O)c23)cc1 | Non-Toxic | 0.11 µM | inactive | inactive | inactive | inactive | inactive | – | inactive | inactive | inactive | inactive | inactive | inactive | inactive | inactive
CCCCCNCc1ccc(CNC(=O)c2csc3nc[nH]c(=O)c23)cc1 | Non-Toxic | 0.085 µM | inactive | inactive | inactive | inactive | inactive | – | – | – | – | – | – | – | – | –
Cl.NCCOCCOCCNCc1ccc(CNC(=O)c2csc3nc[nH]c(=O)c23)cc1 | Non-Toxic | 0.45 µM | inactive | inactive | inactive | inactive | inactive | – | inactive | inactive | inactive | inactive | inactive | inactive | inactive | inactive
O=C(NCc1ccc(CN2CCCCC2)cc1)c1csc2nc[nH]c(=O)c12 | Non-Toxic | 1.1 µM | inactive | inactive | inactive | inactive | inactive | – | – | – | – | – | – | – | – | –
O=C(NCc1ccc(CNC(=O)c2cc(=O)c(O)cn2O)cc1)c1csc2nc[nH]c(=O)c12 | Non-Toxic | 0.7 µM | inactive | inactive | inactive | inactive | inactive | – | inactive | inactive | inactive | inactive | inactive | inactive | inactive | inactive
CCN(CC)Cc1ccc(CNC(=O)c2csc3nc[nH]c(=O)c23)cc1 | Non-Toxic | 0.73 µM | inactive | inactive | inactive | inactive | inactive | – | – | – | – | – | – | – | – | –
O=C(NCc1ccc(CN2CCOCC2)cc1)c1csc2nc[nH]c(=O)c12 | Non-Toxic | 3 µM | inactive | inactive | inactive | inactive | inactive | – | – | – | – | – | – | – | – | –
CCCCCCN(Cc1ccccc1)Cc1ccc(CNC(=O)c2csc3nc[nH]c(=O)c23)cc1 | – | 2.2 µM | inactive | inactive | inactive | inactive | inactive | – | – | – | – | – | – | – | – | –
O=C(NCc1ccc(CNCc2ccccc2)cc1)c1csc2nc[nH]c(=O)c12 | Non-Toxic | 0.13 µM | inactive | inactive | inactive | inactive | inactive | – | – | – | – | – | – | – | – | –
CCCCCCCCN(CC)Cc1ccc(CNC(=O)c2csc3nc[nH]c(=O)c23)cc1 | – | 0.37 µM | inactive | inactive | inactive | inactive | inactive | – | – | – | – | – | – | – | – | –
CCCCNCc1ccc(CNC(=O)c2csc3nc[nH]c(=O)c23)cc1 | Non-Toxic | 0.15 µM | inactive | inactive | inactive | inactive | inactive | – | – | – | – | – | – | – | – | –
O=C(NCc1ccc(CNCCOCCO)cc1)c1csc2nc[nH]c(=O)c12 | Non-Toxic | 0.11 µM | inactive | inactive | inactive | inactive | inactive | – | – | – | – | – | – | – | – | –
O=C(NCc1ccc(CNC23CC4CC(CC(C4)C2)C3)cc1)c1csc2nc[nH]c(=O)c12 | Non-Toxic | 0.72 µM | inactive | inactive | inactive | inactive | inactive | – | – | – | – | – | – | – | – | –
O=C(NCc1ccc(CNC2CCCCC2)cc1)c1csc2nc[nH]c(=O)c12 | Non-Toxic | 0.79 µM | inactive | inactive | inactive | inactive | inactive | – | – | – | – | – | – | – | – | –

Source: ChEMBL document CHEMBL4373727, “Thienopyrimidinone Derivatives That Inhibit Bacterial tRNA (Guanine37-N1)-Methyltransferase (TrmD) by Restructuring the Active Site with a Tyrosine-Flipping Mechanism” (J Med Chem, 2019)
